Results from PubChem BioAssay.
Active and inactive are the calls of the source.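 The calls were made as follows, unless noted: active = visually confirmed hit in the image check and inhibition above 20%; inconclusive = visually confirmed hit but inhibition not above 20%; inactive = no visual hit in the image check.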

Columns and labels:
[1] = inhibitors of TNFa-induced NFkB p65 translocation, primary screen, imaging, HUVEC, MLSMR starter and 10KST1 sets (AID 438;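 active = inhibition above 20% together with a positive visual image hit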;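 also: compound added about 3h40 before a 20 min TNFalpha stimulation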;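 as to inhibition: signal is the nuclear over cytoplasmic p65 intensity ratio per well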); conditions: HUVEC TNFa-induced p65 nuclear translocation; cell count: measured here: nuclei count (cytotoxicity indicator), at 2.08 µM; inhibition: at 2 µM, stronger effect = higher value, 0% TNFa-plus-vehicle, 100% no-TNFa wells
[2] = endothelial E-selectin expression blockers – imaging, HUVEC, immunofluorescence, MLSMR starter and 10KST1 sets, primary screen (AID 487); conditions: HUVEC TNFalpha-induced E-selectin immunofluorescence imaging, at 2 µM; inhibition: stronger effect = higher value; nuclei count: measured here: cell number, toxicity;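 as to inhibition: signal is fraction of cell area covered by stained E-selectin grains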;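 as to nuclei count: 100% = median nuclei count of all wells on the same plate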
[3] = Primary imaging screen for DUSP6 inhibitors that restore phospho-Erk in transfected HeLa cells, chemical complementation (AID 609;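 active = compounds giving at least 50% inhibition in the cell-based MKP-3 phosphatase rescue imaging test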;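 as to inhibition: phospho-Erk level distribution per well compared with pooled transfected vehicle control wells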); conditions: HeLa MKP-3 transfected, phospho-Erk imaging KS statistic, at 10 µM, cells stimulated with TPA for 15 min
[4] = target: Dual specificity protein phosphatase 6 (Homo sapiens) (UniProt Q16828); assay: as above; conditions: HeLa MKP-3 transfected, phospho-Erk imaging KS statistic; at 10 µM; stronger effect = higher value; cells stimulated with TPA for 15 min
Chain of Dual specificity protein phosphatase 6 (Homo sapiens) (Q16828 whole entry, looked up): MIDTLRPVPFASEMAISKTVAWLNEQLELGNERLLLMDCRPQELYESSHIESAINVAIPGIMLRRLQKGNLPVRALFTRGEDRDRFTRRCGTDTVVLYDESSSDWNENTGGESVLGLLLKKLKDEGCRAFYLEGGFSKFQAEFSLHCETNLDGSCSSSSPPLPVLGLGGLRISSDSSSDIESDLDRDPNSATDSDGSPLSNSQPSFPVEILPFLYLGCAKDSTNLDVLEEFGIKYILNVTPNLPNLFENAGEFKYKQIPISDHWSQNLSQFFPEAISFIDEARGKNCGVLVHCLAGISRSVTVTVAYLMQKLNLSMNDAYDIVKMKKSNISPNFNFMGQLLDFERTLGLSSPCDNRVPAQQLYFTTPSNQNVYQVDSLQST

[5] = target: Voltage-gated potassium channel subunit beta-2 (Rattus norvegicus) (UniProt P62483); assay: inhibitors of rat Kvbeta2 reductase activity – biochemical, NADPH fluorescence, primary screen (AID 622;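 active = fluorescence slope higher than the sample average by over 3 SD, cut at about -0.22 in these data, passing the limit was not always enough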;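 also: slope of raw intensity against log time taken from 70 to 1610 s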); conditions: recombinant KvBeta, 4-cyanobenzaldehyde reduction, at 10 µM, stronger effect = higher value
Chain of Voltage-gated potassium channel subunit beta-2 (Rattus norvegicus) (P62483 whole entry, looked up): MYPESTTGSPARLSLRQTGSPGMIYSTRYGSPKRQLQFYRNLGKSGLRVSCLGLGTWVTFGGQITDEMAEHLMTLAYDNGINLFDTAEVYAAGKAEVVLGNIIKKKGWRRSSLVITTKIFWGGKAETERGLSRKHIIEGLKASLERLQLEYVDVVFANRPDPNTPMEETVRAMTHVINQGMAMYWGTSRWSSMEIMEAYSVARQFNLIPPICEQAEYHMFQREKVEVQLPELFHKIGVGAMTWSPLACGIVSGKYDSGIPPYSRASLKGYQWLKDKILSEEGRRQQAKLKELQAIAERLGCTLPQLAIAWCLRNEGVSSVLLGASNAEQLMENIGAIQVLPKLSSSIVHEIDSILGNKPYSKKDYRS

[6] = target: Voltage-gated potassium channel subunit beta-2 (Rattus norvegicus) (UniProt P62483); assay: enhancers of rat Kvbeta2 NADPH turnover – biochemical, NADPH fluorescence, primary screen (AID 623;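 active = NADPH fluorescence slope more negative than the mean of all samples by about 3 SD, 99.7% confidence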;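 also: fluorescence intensity change per second fitted from 20 to 320 s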); conditions: Recombinant KvBeta, NADPH fluorescence decrease slope, 10 min; at 10 µM; stronger effect = lower value
[7] = target: Alpha-2C adrenergic receptor (Homo sapiens) (UniProt P18825); assay: compounds altering alpha2C-coupled GIRK flux – cell-based, HEK293 alpha2C/GIRK1/2, thallium flux, primary screen (AID 624;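 active = fluorescence slope after compound addition differing from the mean of all screened samples at 99.7% confidence, in either direction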;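 also: slope of fluorescence ratio to pre-addition baseline per second over 15 to 24 s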); conditions: thallium flux BTC fluorescence, at 10 µM, actives lie on both sides
Chain of Alpha-2C adrenergic receptor (Homo sapiens) (P18825 whole entry, looked up): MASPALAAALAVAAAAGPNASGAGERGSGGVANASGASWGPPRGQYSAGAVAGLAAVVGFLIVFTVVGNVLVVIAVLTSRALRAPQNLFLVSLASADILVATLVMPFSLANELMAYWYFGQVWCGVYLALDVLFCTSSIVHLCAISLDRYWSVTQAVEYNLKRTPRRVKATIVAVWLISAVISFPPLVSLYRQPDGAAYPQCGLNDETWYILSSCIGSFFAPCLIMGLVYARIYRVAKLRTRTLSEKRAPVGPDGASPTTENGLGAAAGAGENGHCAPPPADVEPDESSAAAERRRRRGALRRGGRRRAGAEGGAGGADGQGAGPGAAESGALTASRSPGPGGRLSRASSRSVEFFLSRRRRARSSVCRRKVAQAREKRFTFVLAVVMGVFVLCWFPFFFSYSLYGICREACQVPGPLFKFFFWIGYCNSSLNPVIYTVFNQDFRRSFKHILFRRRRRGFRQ

[8] = inhibitors of larval lipid processing in zebrafish, primary screen, whole organism, PED6 fluorescence, gall bladder and intestine (AID 686;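 active = a full or partial loss of lipid-probe fluorescence in the fish gall bladder, intestine or both, judged by eye; inactive = no fluorescence loss, or compound toxic to the fish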;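 also: larvae 5 to 7 days old with five fish per well; signal comes from phospholipase A2 cleavage of quenched PED6 carried via bile; overnight exposure to compound and PED6 before scoring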); conditions: Zebrafish larvae PED6 lipid processing, fluorescence scoring; screened at 20 µM (by protocol)
How it was run: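 Also added: quenched phospholipase substrate PED6, 100 nM final, ingested by larvae; System: zebrafish larvae, 5-7 d; Quantity: 5 larvae per well; Compound: 20 µM single dose; Schedule: overnight compound and PED6 incubation; Read-out: visual per-well fluorescence inhibition score; Measured by: By-eye fluorescence microscopy; Medium: E3.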

[9] = loss of swimming-algae plug formation – whole organism, Chlamydomonas reinhardtii, WT vs cilia-less mutant, absorbance, 96-well, primary screen (AID 463189;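 active = inhibition at or above 50% relative to wild type and mutant plate controls; inactive = inhibition below 50%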;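 also: 0% = wild type cc124 cells in DMSO and 100% = ciliumless bld1 mutant cells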); conditions: Chlamydomonas reinhardtii gravitaxis, OD600 absorbance, 2 days; at 10 µM; stronger effect = higher value
[10] = measured here: cell density z-score
[11] = measured here: nuclear c-Myc green intensity z-score
[12] = measured here: nuclear pErk red intensity z-score, stronger effect = higher value

Row | SMILES | cell count [1] | inhibition [1] | inhibition [2] | nuclei count [2] [%] | z-score [3, 10] | z-score [3, 11] | z-score [3, 12] | inhibition [4] | fluorescence slope [5] | NADPH fluorescence slope [6] | slope [7] | outcome [8] | inhibition [9]
1 | CCOc1cccc(C2C(C#N)=C(N)Oc3cc(C)oc(=O)c32)c1OCC (stereo not given) | 362 | -24.9% (inactive) | -67.3% (inactive) | 143 | 0.354 | -0.768 | 1.02 | 8.76% (inactive) | -0.441 (inactive) | -0.000143 (inactive) | 0.00434 (inactive) | inactive | 10.1% (inactive)
2 | CN1CCc2c(sc3ncn4nc(-c5ccccc5O)nc4c23)C1 | 519 | -12.5% (inactive) | -51.6% (inactive) | 125 | 0.947 | -1.25 | 0.576 | 9.39% (inactive) | -0.472 (inactive) | -0.000226 (inactive) | 0.00542 (inactive) | inactive | 87% (active)
3 | COc1cccc(-c2nn3c(-c4ccccn4)nnc3s2)c1 | 630 | -8% (inactive) | -117% (inactive) | 150 | 0.488 | -0.624 | -0.933 | 15.5% (inactive) | -0.454 (inactive) | -0.000157 (inactive) | 0.00706 (inactive) | inactive | 65.3% (active)
4 | Cc1cc(C)c(C#N)c(SCC(=O)NC2CC2)n1 | 646 | -7.6% (inactive) | -12% (inactive) | 154 | 2.42 | -0.939 | 0.0715 | 2.92% (inactive) | -0.444 (inactive) | -5.6e-05 (inactive) | 0.00581 (inactive) | inactive | 0.954% (inactive)
5 | CN1C(=O)NC(NC(=O)c2ccco2)(C(F)(F)F)C1=O (stereo not given) | 489 | -3.4% (inactive) | -78% (inactive) | 116 | -0.0785 | -0.489 | 0.527 | 3.5% (inactive) | -0.504 (inactive) | -6e-05 (inactive) | 0.00753 (inactive) | inactive | -10.1% (inactive)
6 | COc1ccc(-c2cc(-c3ccccc3)n3ncnc3n2)cc1 | 451 | 3.2% (inactive) | -35.1% (inactive) | 162 | 1.29 | 1.44 | -0.816 | -1.12% (inactive) | -0.00896 (inactive) | -5.1e-07 (inactive) | 0.00473 (inactive) | inactive | -19.8% (inactive)
7 | CC(C)N1CC=C2C(C#N)=C(N)C(C#N)(C#N)C(c3ccccc3)C2C1 (stereo not given) | 535 | -3.2% (inactive) | -126% (inactive) | 218 | 0.674 | 3.57 | 1.58 | 68.6% (inactive) | -0.366 (inactive) | -2.3e-05 (inactive) | 0.000192 (inactive) | inactive | 11.1% (inactive)
8 | OCCOCCNc1ncnc2c1cnn2-c1ccccc1 | 472 | -2% (inactive) | -38.9% (inactive) | 162 | -0.85 | 1.86 | 0.161 | 16.8% (inactive) | -0.374 (inactive) | -1.3e-05 (inactive) | 0.00585 (inactive) | inactive | 0.488% (inactive)
9 | C=C(C)CN1CCN(c2c(CCC#N)c(C)c(C#N)c3nc4ccccc4n23)CC1 | 553 | -17.5% (inactive) | -77% (inactive) | 159 | -0.509 | -0.729 | -0.345 | -4.27% (inactive) | -0.00664 (inactive) | -2.3e-06 (inactive) | 0.00756 (inactive) | inactive | 17.9% (inactive)
10 | COc1ccc2[nH]c(C)c(C(=O)CN3CCc4cc(OC)c(OC)cc4C3)c2c1 | 520 | 3.2% (inactive) | 7.5% (inactive) | 117 | -1.28 | 1.53 | -1.2 | -8.76% (inactive) | -0.205 (inactive) | -2e-05 (inactive) | 0.00464 (inactive) | inactive | 22.2% (inactive)
11 | COc1ccc(OC)c(C2/C(=C(/O)c3ccc(C)cc3)C(=O)C(=O)N2Cc2ccco2)c1 (stereo not given) | 561 | -1.8% (inactive) | -18.5% (inactive) | 143 | 1.28 | 0.438 | 0.373 | -7.86% (inactive) | -0.568 (inactive) | -1.3e-05 (inactive) | 0.00557 (inactive) | inactive | -7.49% (inactive)
12 | O=C(CN1C(=O)c2ccccc2C1=O)NCc1ccccn1 | 400 | -5.8% (inactive) | -67.3% (inactive) | 171 | 0.0865 | -1.72 | 1.07 | 5.42% (inactive) | -0.417 (inactive) | -0.000121 (inactive) | 0.00507 (inactive) | inactive | 26% (inactive)
13 | CCN(CC)S(=O)(=O)c1ccc2c(c1)c(C(=O)O)cn2C | 435 | -15.2% (inactive) | -25.4% (inactive) | 114 | 0.944 | -0.275 | -1.67 | 24.4% (inactive) | -0.568 (inactive) | -6e-05 (inactive) | 0.00489 (inactive) | inactive | 22.9% (inactive)
14 | COc1ccc(CCNC2CC(C)N(C)CC2C)cc1OC (stereo not given) | 549 | -11.3% (inactive) | -75.9% (inactive) | 170 | 0.099 | -0.11 | 2.07 | -0.608% (inactive) | -0.515 (inactive) | -3e-05 (inactive) | 0.00466 (inactive) | inactive | 12.3% (inactive)
15 | COc1ccccc1C(CC(=O)Nc1nccs1)c1ccco1 (stereo not given) | 354 | -14.3% (inactive) | -98.9% (inactive) | 155 | -0.704 | -0.887 | -0.714 | 1.75% (inactive) | -0.398 (inactive) | -7.2e-05 (inactive) | 0.00663 (inactive) | inactive | 31.8% (inactive)
16 | Cc1nc(N2CCOCC2)c(C#N)c2c1COC(C)(C)C2 | 582 | -0.2% (inactive) | -43.9% (inactive) | 99.8 | -1.02 | 1 | -1.11 | 3.66% (inactive) | -0.521 (inactive) | -4.3e-05 (inactive) | 0.00501 (inactive) | inactive | -6.08% (inactive)
17 | Cn1cc(C(=O)NCN2CCCCC2)c2ccccc21 | 637 | -1.9% (inactive) | 33.7% (inactive) | 201 | 0.345 | -0.8 | -0.0314 | -5.89% (inactive) | -0.45 (inactive) | -0.000261 (inactive) | 0.00517 (inactive) | inactive | -12.4% (inactive)
18 | Cn1cc(Br)cc2nc(C(F)(F)F)nc1-2 | 534 | -11.2% (inactive) | -143% (inactive) | 133 | 0.955 | -1.14 | -0.53 | 29.7% (inactive) | -0.532 (inactive) | -2.5e-05 (inactive) | 0.00656 (inactive) | inactive | 20% (inactive)
19 | CC1(C)Cc2c(sc3[nH]c(=S)n(Cc4ccco4)c(=O)c23)CO1 | 541 | -15.5% (inactive) | -74.4% (inactive) | 117 | -0.898 | -0.375 | -0.762 | -2.69% (inactive) | -0.361 (inactive) | 2.2e-05 (inactive) | 0.0124 (active) | inactive | -12.6% (inactive)
20 | Cc1cc(=O)oc2cc(OCCSCCN3CCOCC3)ccc12 | 382 | -4.7% (inactive) | -171% (inactive) | 162 | 1.19 | 0.929 | 0.186 | 15.1% (inactive) | -0.358 (inactive) | -6.2e-05 (inactive) | 0.00648 (inactive) | inactive | -5.19% (inactive)
21 | CC1(C)Cc2c(sc3nc4n(c(=N)c23)CCC4)CO1 | 678 | -24.9% (inactive) | -38.1% (inactive) | 164 | -0.552 | 1.24 | 2.19 | -13.9% (inactive) | -0.416 (inactive) | -4.6e-05 (inactive) | 0.00517 (inactive) | inactive | -6.56% (inactive)
22 | c1coc(CNc2ncnc3ccccc23)c1 | 553 | -2.6% (inactive) | 2.7% (inactive) | 155 | 0.847 | -1.11 | 1.51 | 14% (inactive) | -0.479 (inactive) | -0.000192 (inactive) | 0.00559 (inactive) | inactive; toxic | 12.9% (inactive)
23 | O=C(O)CCSc1ccc2ccccc2n1 | 502 | 0.3% (inactive) | -157% (inactive) | 135 | 1.96 | -1.24 | -0.378 | 15.8% (inactive) | -0.49 (inactive) | -7.2e-05 (inactive) | 0.00505 (inactive) | inactive | 9.45% (inactive)
24 | CCOC(=O)c1c(N)sc2c1CCC1C(=O)N(C3CCCCC3)C(=O)C21 (stereo not given) | 593 | -15.5% (inactive) | -59.6% (inactive) | 170 | -0.619 | -0.159 | 0.799 | -11% (inactive) | -0.362 (inactive) | -3.1e-06 (inactive) | 0.0048 (inactive) | inactive | -3.12% (inactive)
25 | Cc1occc(=O)c1OC(=O)Nc1ccccc1 | 477 | -8.6% (inactive) | -106% (inactive) | 154 | -0.12 | 2.47 | -1.69 | 14% (inactive) | -0.524 (inactive) | -2.3e-05 (inactive) | 0.00424 (inactive) | inactive | -3.66% (inactive)
